# Experimental data as given in ChEMBL document CHEMBL2169833, “Solubility-driven optimization of phosphodiesterase-4 inhibitors leading to a clinical candidate” (J Med Chem, 2012).
# What was measured:
# [1] = Thermodynamic aqueous solubility of the compound at pH 6.8; format: physicochemical; details: buffer; for solubility thermodynamic: read-out: Therm_solubility
# [2] = target: 3',5'-cyclic-AMP phosphodiesterase 4D (Homo sapiens, UniProt Q08499); assay: Inhibition of human PDE4D-mediated [3H]CAMP hydrolysis after 30 to 60 mins by scintillation proximity assay
# Chain of 3',5'-cyclic-AMP phosphodiesterase 4D (Q08499 whole entry): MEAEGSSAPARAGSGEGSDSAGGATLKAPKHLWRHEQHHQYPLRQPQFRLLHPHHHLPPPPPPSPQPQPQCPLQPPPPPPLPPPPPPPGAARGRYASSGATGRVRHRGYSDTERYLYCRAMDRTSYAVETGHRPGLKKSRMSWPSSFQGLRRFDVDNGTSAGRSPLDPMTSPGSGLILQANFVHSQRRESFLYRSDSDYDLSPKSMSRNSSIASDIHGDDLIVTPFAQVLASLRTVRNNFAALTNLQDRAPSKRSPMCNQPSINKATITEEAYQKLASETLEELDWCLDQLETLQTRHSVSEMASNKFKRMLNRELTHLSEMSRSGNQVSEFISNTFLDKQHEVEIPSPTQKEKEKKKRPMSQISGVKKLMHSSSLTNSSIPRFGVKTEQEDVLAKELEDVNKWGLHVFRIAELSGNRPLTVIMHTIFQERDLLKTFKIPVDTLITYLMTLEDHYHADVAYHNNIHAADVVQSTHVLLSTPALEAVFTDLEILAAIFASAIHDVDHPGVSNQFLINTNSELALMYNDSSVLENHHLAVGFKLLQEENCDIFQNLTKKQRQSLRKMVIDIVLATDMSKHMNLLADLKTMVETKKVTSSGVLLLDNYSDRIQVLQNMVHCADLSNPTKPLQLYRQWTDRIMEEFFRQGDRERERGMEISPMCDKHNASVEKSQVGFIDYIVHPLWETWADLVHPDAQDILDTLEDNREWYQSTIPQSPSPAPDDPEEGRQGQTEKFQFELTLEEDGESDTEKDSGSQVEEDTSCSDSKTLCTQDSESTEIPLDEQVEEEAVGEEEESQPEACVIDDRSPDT
# Method in brief: (§1)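 Enzyme was diluted in 10 mM Tris-HCl pH 7.5 with 1 mM EDTA to give 10–30% substrate hydrolysis. Substrate was [3H]-cAMP (0.1 μCi) with 1 μM cAMP. Inhibitors were tested at 10 concentrations with 1% DMSO, 30−60 min at room temperature, stopped with PDE SPA beads and counted. IC50 came from curves. Mean of ≥2 experiments in duplicate, SEM where n ≥ 3.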
# [3] = target: 3',5'-cyclic-AMP phosphodiesterase 4B (Homo sapiens, UniProt Q07343); assay: Inhibition of human PDE4B-mediated [3H]CAMP hydrolysis after 30 to 60 mins by scintillation proximity assay; method in brief: as §1
# Chain of 3',5'-cyclic-AMP phosphodiesterase 4B (Q07343 whole entry): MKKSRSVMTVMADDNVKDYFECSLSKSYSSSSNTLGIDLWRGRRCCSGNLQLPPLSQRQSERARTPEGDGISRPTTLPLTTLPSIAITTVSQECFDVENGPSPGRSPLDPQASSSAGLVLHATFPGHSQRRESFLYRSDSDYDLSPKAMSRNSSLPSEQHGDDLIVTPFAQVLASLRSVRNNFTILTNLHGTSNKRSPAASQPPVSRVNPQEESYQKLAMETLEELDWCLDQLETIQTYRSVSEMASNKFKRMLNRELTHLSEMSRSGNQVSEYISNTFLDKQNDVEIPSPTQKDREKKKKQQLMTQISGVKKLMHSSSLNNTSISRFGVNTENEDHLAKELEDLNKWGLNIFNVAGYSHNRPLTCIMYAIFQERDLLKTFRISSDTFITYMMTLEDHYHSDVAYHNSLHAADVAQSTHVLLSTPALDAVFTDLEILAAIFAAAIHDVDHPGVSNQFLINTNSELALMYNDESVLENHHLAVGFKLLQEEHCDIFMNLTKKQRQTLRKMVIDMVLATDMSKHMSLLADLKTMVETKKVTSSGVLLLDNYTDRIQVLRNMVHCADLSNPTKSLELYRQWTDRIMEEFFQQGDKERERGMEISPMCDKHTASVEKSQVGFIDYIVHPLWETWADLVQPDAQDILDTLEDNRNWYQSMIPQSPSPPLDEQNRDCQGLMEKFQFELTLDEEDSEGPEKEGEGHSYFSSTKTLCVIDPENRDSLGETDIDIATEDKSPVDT
# [4] = target: 3',5'-cyclic-AMP phosphodiesterase 4A (Homo sapiens, UniProt P27815); assay: Inhibition of human PDE4A-mediated [3H]CAMP hydrolysis after 30 to 60 mins by scintillation proximity assay; method in brief: as §1
# Chain of 3',5'-cyclic-AMP phosphodiesterase 4A (P27815 whole entry): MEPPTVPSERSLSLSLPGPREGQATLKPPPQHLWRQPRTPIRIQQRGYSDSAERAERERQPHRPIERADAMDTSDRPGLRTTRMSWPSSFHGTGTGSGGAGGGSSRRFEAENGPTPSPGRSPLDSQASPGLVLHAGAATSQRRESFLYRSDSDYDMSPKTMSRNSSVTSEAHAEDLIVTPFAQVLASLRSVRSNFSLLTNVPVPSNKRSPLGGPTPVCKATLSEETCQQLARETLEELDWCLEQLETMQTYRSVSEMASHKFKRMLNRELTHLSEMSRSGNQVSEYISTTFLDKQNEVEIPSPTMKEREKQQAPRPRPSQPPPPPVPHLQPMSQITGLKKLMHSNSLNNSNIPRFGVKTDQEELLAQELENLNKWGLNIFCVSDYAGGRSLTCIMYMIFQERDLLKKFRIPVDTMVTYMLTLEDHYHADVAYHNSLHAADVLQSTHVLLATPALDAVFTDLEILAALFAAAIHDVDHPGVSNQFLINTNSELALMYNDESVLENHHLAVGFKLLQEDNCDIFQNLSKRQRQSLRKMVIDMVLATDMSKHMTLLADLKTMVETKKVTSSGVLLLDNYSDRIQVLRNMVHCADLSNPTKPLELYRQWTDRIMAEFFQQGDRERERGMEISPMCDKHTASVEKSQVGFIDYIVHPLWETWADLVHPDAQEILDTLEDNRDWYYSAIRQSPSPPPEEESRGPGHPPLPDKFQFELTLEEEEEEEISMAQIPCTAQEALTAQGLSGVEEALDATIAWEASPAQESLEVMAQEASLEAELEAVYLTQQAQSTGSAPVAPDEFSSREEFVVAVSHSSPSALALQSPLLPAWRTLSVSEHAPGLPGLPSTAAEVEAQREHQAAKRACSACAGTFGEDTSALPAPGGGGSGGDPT
# [5] = Half life in ferret at 3.42 umol/kg, ig; format: ADME, organism-based, Mustela putorius furo; details: in vivo, po
# Method in brief: (§2)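 Ferret PK after intragastric dosing as a solution in PEG200/saline (50/50, v/v) at 3.42 μmol/kg, with one compound at 2.98 μmol/kg. Plasma levels were measured. Detection limits were 0.5 μM for roflumilast and <0.02 μM for its N-oxide metabolite.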
# [6] = AUC total in ferret at 3.42 umol/kg, ig; format: ADME, organism-based, Mustela putorius furo; details: plasma, po; method in brief: as §2
# [7] = Tmax in ferret at 3.42 umol/kg, ig; format: ADME, organism-based, Mustela putorius furo; details: in vivo, po; method in brief: as §2
# [8] = Cmax in ferret at 3.42 umol/kg, ig; format: ADME, organism-based, Mustela putorius furo; parameters: dose 3.42 umol/kg, route intragastric; details: in vivo, po; method in brief: as §2
# Mustela putorius furo = assay: Toxicity in ferret assessed as emesis at 0.075 to 4.8 mg/kg, po after 4 hrs; format: organism-based; parameters: dose 0.075-4.8 mg/kg, route oral; details: in vivo
# Mus musculus = assay: Antiinflammatory activity in po dosed BALB/c mouse assessed as inhibition of LPS-induced neutrophil influx into BALF administered 1 hr prior to LPS-challenge measured after 3 hrs; format: functional
# Method in brief: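 Mice were given vehicle (PEG200:saline 1:1) or compound orally at 1−30 mg/kg, 1 h before LPS challenge. The control group got vehicle with PBS challenge. Animals were killed 3 h after challenge. Pooled from two experiments, 6−15 mice per group. Mann−Whitney test versus vehicle/LPS animals.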
# Rattus norvegicus [9] = assay: Antiinflammatory activity in po dosed ovalbumin-sensitized Brown Norway rat assessed as inhibition of ovalbumin-induced eosinophil influx into BALF administered 2 hrs prior to ovalbumin-challenge measured after 24 hrs; format: functional
# Method in brief: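 Brown Norway rats were actively sensitized and dosed orally at 0.3, 1 or 3 mg/kg, or with vehicle PEG200:saline 1:1, 2 h before inhaled ovalbumin challenge. Saline-challenged rats served as controls. Eosinophils were counted in BAL fluid 24 h after challenge. Mean ± SEM, 5−10 animals per group. ED50 was estimated.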
# Phosphodiesterase 4 = Phosphodiesterase 4 (Homo sapiens, UniProt P27815+Q08499+Q07343+Q08493); assay: Inhibition of PDE4 in human PBMC assessed as inhibition of LPS-induced TNFalpha production incubated for 10 mins prior to LPS-challenge measured after 20 hrs by sandwich ELISA
# Method in brief: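 Human PBMC were isolated from normal donors by Ficoll−Hypaque and grown at 1 × 10⁶ cells/mL in RPMI1640 with 10% FCS. Compound was preincubated 10 min, then LPS added (10 ng/mL, stock added). Cells were incubated 20 h at 37 °C in 5% CO₂. Supernatant TNF-α was measured by sandwich ELISA at OD405 (sensitivity ~10 pg/mL). IC50 came from inhibition curves.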
# [10] = (§3) Oral bioavailability in rat at 2.1 umol/kg; format: ADME, organism-based; details: in vivo, 2.1 umol/kg
# Method in brief: (§4)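 Rat PK after iv and po dosing, some compounds given as the potassium or sodium salt. Vehicle was PBS or 25/75 PEG200/PBS. Dose matched formulation strength: iv 1.05, 2.1 or 4.2 μmol/kg; po 2.1 or 4.2 μmol/kg. For some compounds iv and po used the same dose (2.1 or 4.2 μmol/kg).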
# [11] = Half life in rat at 2.1 umol/kg, po; format: ADME, organism-based; details: in vivo; method in brief: as §4
# [12] = (§5) AUC total in rat at 2.1 umol/kg, po; format: ADME, organism-based, Plasma; details: plasma, 2.1 umol/kg; method in brief: as §4
# [13] = Tmax in rat at 2.1 umol/kg, po; format: ADME, organism-based; details: in vivo; method in brief: as §4
# [14] = Cmax in rat at 2.1 umol/kg, po; format: ADME, organism-based; parameters: dose 2.1 umol/kg, route oral; details: in vivo; method in brief: as §4
# [15] = Clearance in rat at 1.05 umol/kg, iv; format: ADME, organism-based; details: in vivo; method in brief: as §4
# [16] = Volume of distribution at steady state in rat at 1.05 umol/kg, iv; format: ADME, organism-based; details: in vivo, read-out: Vdss; method in brief: as §4
# Rattus norvegicus [17] = assay: Oral bioavailability in rat at 4.2 umol/kg; format: ADME, organism-based; details: in vivo; method in brief: as §4
# [18] = Half life in rat at 4.2 umol/kg, po; format: ADME, organism-based; details: in vivo; method in brief: as §4
# Rattus norvegicus [19] = assay: (§6) AUC total in rat at 4.2 umol/kg, po; format: ADME, organism-based, Plasma; details: in vivo; method in brief: as §4
# [20] = Tmax in rat at 4.2 umol/kg, po; format: ADME, organism-based; details: in vivo; method in brief: as §4
# [21] = Volume of distribution at steady state in rat at 2.1 umol/kg, iv; format: ADME, organism-based; details: in vivo, read-out: Vdss; method in brief: as §4
# [22] = as §6; format: ADME, organism-based, Plasma; details: plasma, 4.2 umol/kg; method in brief: as §4
# [23] = Cmax in rat at 4.2 umol/kg, po; format: ADME, organism-based; parameters: dose 4.2 umol/kg, route oral; details: in vivo; method in brief: as §4
# [24] = Clearance in rat at 4.2 umol/kg, iv; format: ADME, organism-based; details: in vivo; method in brief: as §4
# [25] = Volume of distribution at steady state in rat at 4.2 umol/kg, iv; format: ADME, organism-based; details: in vivo, read-out: Vdss; method in brief: as §4
# Rattus norvegicus [26] = assay: as §3; format: ADME, organism-based; details: in vivo; method in brief: as §4
# Rattus norvegicus [27] = assay: as §5; format: ADME, organism-based, Plasma; details: in vivo; method in brief: as §4
# [28] = Oral bioavailability in rat; format: ADME, organism-based; details: in vivo; method in brief: as §4
# [29] = AUC total in po dosed rat; format: ADME, organism-based; details: plasma; method in brief: as §4
# Rattus norvegicus [30] = assay: Half life in po dosed rat; format: ADME, organism-based; details: in vivo; method in brief: as §4
# [31] = Tmax in po dosed rat; format: ADME, organism-based; details: in vivo; method in brief: as §4
# [32] = Cmax in po dosed rat; format: ADME, organism-based; parameters: route oral; details: in vivo; method in brief: as §4
# [33] = Clearance in iv dosed rat; format: ADME, organism-based; details: in vivo; method in brief: as §4
# [34] = Thermodynamic solubility of the compound at pH 1; format: physicochemical; details: buffer
# [35] = Volume of distribution at steady state in iv dosed rat; format: ADME, organism-based; details: in vivo, read-out: Vdss; method in brief: as §4
smiles,measurement,setting,value
CSc1cccc(-c2nc(N3CCC(C(=O)O)CC3)cc3cccnc23)c1,solubility thermodynamic,[1],378 µg/mL
same,IC50,[2],51 nM
same,IC50,[3],1330 nM
same,IC50,[4],587 nM
O=C(O)[C@H]1CC[C@H](c2cc3cccnc3c(-c3cccc(F)c3)n2)CC1,half-life,[5],3.2 h
same,AUC,[6],59.3 µM·h
same,Tmax,[7],1.5 h
same,Cmax,[8],12.3 µM
same,Activity,Mustela putorius furo,Non-toxic
same,ED50,Mus musculus,11.2 mg/kg
same,ED50,Rattus norvegicus [9],1.2 mg/kg
same,Therm_solubility,[1],920 µg/mL
same,IC50,Phosphodiesterase 4,126 nM
same,IC50,[2],32 nM
same,IC50,[3],34 nM
same,IC50,[4],123 nM
O=C([O-])[C@H]1CC[C@H](c2cc3cccnc3c(-c3cccc(OC(F)(F)F)c3)n2)CC1.[K+],bioavailability,[10],107%
same,half-life,[11],29 h
same,AUC,[12],84 µM·h
same,Tmax,[13],7.42 h
same,Cmax,[14],3.6 µM
same,clearance,[15],0.65 mL/min/kg
same,Vd,[16],0.36 L/kg
CSc1cccc(-c2nc([C@H]3CC[C@H](C(=O)O)CC3)cc3cccnc23)c1,solubility thermodynamic,[1],1100 µg/mL
same,IC50,Phosphodiesterase 4,19 nM
same,IC50,[2],6 nM
same,IC50,[3],17 nM
same,IC50,[4],27 nM
O=C([O-])C1CCN(c2cc3cccnc3c(-c3cccc(F)c3)n2)CC1.[Na+],F,Rattus norvegicus [17],70%
same,half-life,[18],17 h
same,AUC,Rattus norvegicus [19],3919 µM·min
same,Tmax,[20],2.88 h
same,Vd,[21],0.24 L/kg
N#Cc1cccc(-c2nc([C@H]3CC[C@H](C(=O)[O-])CC3)cc3cccnc23)c1.[K+],half-life,[18],193 h
same,AUC,[22],1880 µM·h
same,Tmax,[20],25 h
same,Cmax,[23],8.3 µM
same,clearance,[24],0.22 mL/min/kg
same,Vd,[25],0.25 L/kg
COc1cccc(-c2nc([C@H]3CC[C@H](C(=O)O)CC3)cc3cccnc23)c1,Therm_solubility,[1],150 µg/mL
same,IC50,Phosphodiesterase 4,151 nM
same,IC50,[2],64 nM
same,IC50,[3],156 nM
same,IC50,[4],242 nM
O=C([O-])[C@H]1CC[C@H](c2cc3cccnc3c(-c3cccc(F)c3)n2)CC1.[K+],F,Rattus norvegicus [26],52%
same,half-life,[11],9 h
same,AUC,Rattus norvegicus [27],4408 µM·min
same,Cmax,[14],4.6 µM
same,Vd,[21],0.09 L/kg
O=C(O)c1ccc(-c2cc3cccnc3c(-c3ccc4nonc4c3)n2)cc1,bioavailability,[28],8%
same,AUC,[29],8.72 µM·h
same,t1/2,Rattus norvegicus [30],12 h
same,Tmax,[31],3.5 h
same,Cmax,[32],2.4 µM
same,clearance,[33],2.34 mL/min/kg
same,Therm_solubility,[34],0.04 µg/mL
same,Vd,[35],0.37 L/kg
same,solubility thermodynamic,[1],2 µg/mL
same,IC50,Phosphodiesterase 4,67.6 nM
N#Cc1cccc(-c2nc(N3CCC(C(=O)O)CC3)cc3cccnc23)c1,F,Rattus norvegicus [26],158%
same,half-life,[11],23 h
same,AUC,[12],46.1 µM·h
same,Tmax,[13],2.15 h
same,Cmax,[14],2.8 µM
same,clearance,[15],1.16 mL/min/kg
same,Vd,[16],0.72 L/kg
same,solubility thermodynamic,[1],> 4000 µg/mL
same,IC50,Phosphodiesterase 4,851 nM
same,IC50,[2],19 nM
same,IC50,[3],168 nM
same,IC50,[4],271 nM
